Measurements published in ChEMBL document CHEMBL4422614 (Eur J Med Chem, 2019).
Active and inactive are the calls of the source. The rule behind the calls is not given here.

Legend:
[1] = molecular target: 3',5'-cyclic-AMP phosphodiesterase 4D (Homo sapiens, UniProt Q08499); test: Inhibition of human PDE4D2 (86 to 413 residues) catalytic domain using [3H]-cAMP as substrate after 15 mins by liquid scintillation counting method
[2] = Antioxidant activity assessed as trolox equivalent of AAPH-induced radical scavenging activity at 10 to 20 uM preincubated for 10 mins followed by AAPH addition measured every minute for 120 mins by ORAC fluorescein assay; format: functional
Summary of the method: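 ORAC values are expressed as trolox equivalents, mean ± SD of three independent experiments.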

[3] = Metal chelating activity of the compound assessed as formation of cupric-compound complex at 50 uM after 30 mins by UV-vis spectrophotometric analysis
Summary of the method: (§1)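 UV-vis absorption spectra of compound (50 µM) were recorded in HEPES buffer alone and with 50 µM CuSO4, ZnCl2, FeSO4 or FeCl3, and spectral changes were assessed.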

[4] = Metal chelating activity of the compound assessed as formation of zinc-compound complex at 50 uM after 30 mins by UV-vis spectrophotometric analysis; summary of the method: as §1
[5] = Metal chelating activity of the compound assessed as formation of ferric-compound complex at 50 uM after 30 mins by UV-vis spectrophotometric analysis; summary of the method: as §1
SH-SY5Y = test: Cytotoxicity against human SH-SY5Y cells assessed as effect on cell viability at 10 uM after 24 hrs by MTT assay; format: cell-based
Summary of the method: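 SH-SY5Y viability was measured by MTT after exposure to compounds at 10 µM. Results are percent of vehicle control from three independent experiments.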

[6] = Metal chelating activity assessed as inhibition of Cu2+-induced amyloid beta (1 to 42 residues) aggregation at 25 uM after 24 hrs by thioflavin-T fluorescence assay (reference value: 156%); parameters: scale not given: the % may be the effect or the level left
Summary of the method: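 Aβ1-42 was incubated with Cu(II) (CuSO4) with or without compound, and thioflavin T fluorescence was read. The Aβ-alone signal was set as 100%. Mean ± SD of three independent experiments.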

[7] = Metal chelating activity assessed as inhibition of Cu(II)-induced amyloid beta (1 to 42 residues) aggregation at 25 uM after 24 hrs by thioflavin-T fluorescence assay (reference value: 156%); parameters: scale not given: the % may be the effect or the level left
Summary of the method: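 Aβ1-42 was incubated with CuSO4 with or without compound, and thioflavin T fluorescence was read. Fluorescence is given as percent of Aβ alone, as mean ± SD of three independent experiments.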

[8] = Metal chelating activity assessed as inhibition of Cu(II)/ascorbate-induced ROS production by measuring […] level at 10 uM by fluorescence assay
Summary of the method: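 A Cu-ascorbate redox system in PBS (pH 7.4) at 37 °C, with Cu(II) 5 µM, ascorbate 150 µM and coumarin-3-carboxylic acid 50 µM as the hydroxyl radical trap. Compound was pre-incubated 10 min before ascorbate was added. Fluorescence of 7-hydroxy-CCA (ex 395, em 450 nm) was read every 30 s for 15 min.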

[9] = Acute Toxicity in C57BL/6 mouse assessed as mouse mortality up to 2000 mg/kg, ig measured over 14 days; format: organism-based; conditions: in vivo, po, 336 h
Summary of the method: (§2)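 Mice given a single intragastric dose of test compound at various dosages, then observed for 14 days for death and abnormal behaviour. On day 14, animals were sacrificed and heart, liver, lungs and kidneys examined.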

[10] = Acute Toxicity in C57BL/6 mouse assessed as abnormal behavior up to 2000 mg/kg, ig measured over 14 days; format: organism-based; conditions: in vivo, po, 336 h; summary of the method: as §2
[11] = Acute Toxicity in C57BL/6 mouse up to 2000 mg/kg, ig measured every 14 days; format: organism-based; conditions: in vivo, po, 336 h; summary of the method: as §2
[12] = Hepatotoxicity in C57BL/6 mouse assessed as tissue damage up to 2000 mg/kg, ig after 14 days by microscopic analysis; format: toxicity, organism-based; conditions: in vivo, po, 336 h; summary of the method: as §2
[13] = Cardiotoxicity in C57BL/6 mouse assessed as abnormal changes up to 2000 mg/kg, ig after 14 days by microscopic analysis; format: toxicity, organism-based; conditions: in vivo, po, 336 h; summary of the method: as §2
[14] = Cardiotoxicity in C57BL/6 mouse assessed as tissue damage up to 2000 mg/kg, ig after 14 days by microscopic analysis; format: toxicity, organism-based; conditions: in vivo, po, 336 h; summary of the method: as §2
[15] = Acute Toxicity in C57BL/6 mouse lung assessed as tissue damage up to 2000 mg/kg, ig after 14 days by microscopic analysis; format: organism-based; conditions: in vivo, po, 336 h; summary of the method: as §2
Mus musculus [16] = test: Cognition enhancement activity in amyloid beta (25 to 35 residues) induced C57BL/6J mouse model of Alzheimer's disease assessed as decrease in escape latancy at 30 mg/kg/day, ig administered for 26 consecutive days by Morris water maze test; format: functional, organism-based
Summary of the method: (§3)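 Mice were randomized into 7 groups. All except sham got an ICV injection of Aβ25-35 (3 nmol); sham got the same volume of saline ICV. Dosing was intragastric daily for 26 days, with 0.5% CMC-Na as vehicle for sham and model. Body weight, diarrhea and emesis-like behavior were monitored.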

[17] = Toxicity in amyloid beta (25 to 35 residues) induced C57BL/6J mouse model of Alzheimer's disease assessed as loss of body weight at 30 mg/kg/day, ig administered for 26 consecutive days; format: organism-based; conditions: in vivo, po; summary of the method: as §3
[18] = Toxicity in amyloid beta (25 to 35 residues) induced C57BL/6J mouse model of Alzheimer's disease assessed as diarrhea at 30 mg/kg/day, ig administered for 26 consecutive days; format: organism-based; conditions: in vivo, po; summary of the method: as §3
Mus musculus [19] = test: Cognition enhancement activity in amyloid beta (25 to 35 residues) induced C57BL/6J mouse model of Alzheimer's disease assessed as increase in number of virtual platform crossing at 30 mg/kg/day, ig administered for 26 consecutive days by Morris water maze test; format: functional, organism-based; summary of the method: as §3
Mus musculus [20] = test: Cognition enhancement activity in amyloid beta (25 to 35 residues) induced C57BL/6J mouse model of Alzheimer's disease assessed as swimming path length in virtual platform at 30 mg/kg/day, ig administered for 26 consecutive days by Morris water maze test (10.2 +/- 3.2 cm); format: functional; summary of the method: as §3
Mus musculus [21] = test: Cognition enhancement activity in amyloid beta (25 to 35 residues) induced C57BL/6J mouse model of Alzheimer's disease assessed as swimming time in effective region at 30 mg/kg/day, ig administered for 26 consecutive days by Morris water maze test (4.3 +/- 1.3 sec); format: functional; summary of the method: as §3
Mus musculus [22] = test: Neuroprotection in amyloid beta (25 to 35 residues) induced C57BL/6J mouse model of Alzheimer's disease assessed as reduction in ratio of apoptotic neuron in CA3 hippocampus region at 30 mg/kg/day, ig administered for 26 consecutive days by hematoxylin and eosin staining-based light microscopic analysis (reference value: 80.2 +/- 8.6%); format: ADME, organism-based; parameters: scale not given: the % may be the effect or the level left; conditions: in vivo, po
Summary of the method: (§4)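 Hippocampal CA1, CA3 and DG neurons were stained with H&E after the Aβ25-35 ICV model and 26-day intragastric dosing. Denatured cell index = denatured cells/total cells, n = 5. Values are mean ± SD, two-way ANOVA versus model.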

Mus musculus [23] = test: Neuroprotection in amyloid beta (25 to 35 residues) induced C57BL/6J mouse model of Alzheimer's disease assessed as reduction in ratio of apoptotic neuron in DG hippocampus region at 30 mg/kg/day, ig administered for 26 consecutive days by hematoxylin and eosin staining-based light microscopic analysis (reference value: 55.8 +/- 7.2%); format: ADME, organism-based; parameters: scale not given: the % may be the effect or the level left; conditions: in vivo, po; summary of the method: as §4
[24] = Drug metabolism in Sprague-Dawley rat liver microsomes assessed as metabolic rate up to 180 mins in presence of NADPH by UV-based LC-MS/MS analysis; format: ADME, Microsome; conditions: 3 h
in vitro = conditions: PAMPA

3',5'-cyclic-AMP phosphodiesterase 4D, sequence (Q08499 whole entry, the tested form may be a part): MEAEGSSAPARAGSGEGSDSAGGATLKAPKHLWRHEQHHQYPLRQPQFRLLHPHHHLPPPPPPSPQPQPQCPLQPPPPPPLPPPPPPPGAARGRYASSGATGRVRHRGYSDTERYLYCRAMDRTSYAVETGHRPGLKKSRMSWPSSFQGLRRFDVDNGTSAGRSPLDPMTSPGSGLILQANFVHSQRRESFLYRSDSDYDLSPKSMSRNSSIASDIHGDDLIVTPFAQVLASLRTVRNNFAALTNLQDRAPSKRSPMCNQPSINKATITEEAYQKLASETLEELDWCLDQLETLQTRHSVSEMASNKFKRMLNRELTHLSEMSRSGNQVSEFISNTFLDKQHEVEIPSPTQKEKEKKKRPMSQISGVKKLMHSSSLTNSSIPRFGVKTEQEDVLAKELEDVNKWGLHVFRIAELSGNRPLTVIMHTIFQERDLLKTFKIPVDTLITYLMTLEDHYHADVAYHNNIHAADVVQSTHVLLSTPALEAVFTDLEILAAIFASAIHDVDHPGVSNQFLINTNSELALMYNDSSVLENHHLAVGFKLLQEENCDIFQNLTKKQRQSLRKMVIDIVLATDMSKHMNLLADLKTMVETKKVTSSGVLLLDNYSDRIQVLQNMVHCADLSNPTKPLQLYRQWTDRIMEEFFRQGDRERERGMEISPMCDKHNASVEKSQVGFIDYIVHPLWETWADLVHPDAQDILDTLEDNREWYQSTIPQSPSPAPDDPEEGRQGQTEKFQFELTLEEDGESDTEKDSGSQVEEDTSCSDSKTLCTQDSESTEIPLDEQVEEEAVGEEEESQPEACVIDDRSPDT

Compound: COc1ccc(C(=O)Nc2ccc(O)c3ncccc23)cc1OC1CCCC1.Cl
- IC50 [1]: 492 nM
- Activity [2]: 0.63 equiv
- Activity [3]: Active
- Activity [4]: Active
- Activity [5]: Active
- Activity (SH-SY5Y): Non-Toxic
- Activity [6]: 51%
- Activity [7]: 46%
- Activity [8]: Active
- Activity [9]: Non-Toxic
- Activity [10]: Non-Toxic
- Activity [11]: Non-Toxic
- Activity [12]: Non-Toxic
- Activity [13]: Non-Toxic
- Activity [14]: Non-Toxic
- Activity [15]: Non-Toxic
- Activity (Mus musculus [16]): Active
- Activity [17]: Non-Toxic
- Activity [18]: Non-Toxic
- Activity (Mus musculus [19]): Active
- Activity (Mus musculus [20]): 18 cm
- Time (Mus musculus [21]): 6.1 s
- Activity (Mus musculus [22]): 37.1%
- Activity (Mus musculus [23]): 26.8%
- K [24]: 0.0134 min⁻¹
- Papp at 10 h, 100 ug/ml (in vitro): 5.9 ×10⁻⁶ cm/s
